Active and inactive are the calls of the source.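 Rule for the calls, unless noted: active = Her2 level under about 52% in both replicate screens, with viability over 70% of control (limit read from the data); inconclusive = Her2 under the limit in one screen only, or viability under 70%; inactive = Her2 level above the set limit.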
How the values were obtained:
[1] = Her2 expression decrease, cell viability multiplex – SKBR3 breast tumor cells, AlphaScreen, ATP viability, primary screen (AID 461); conditions: SKBR3 Her2 protein level, 18-24 h, measured here: SKBR3 viability, ATP luminescence, at 10 µM;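 for Her2 level: lower value means less Her2 protein in the cells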;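 for viability: percent of carrier control wells set as 100% viability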
[2] = molecular target: Receptor tyrosine-protein kinase erbB-2 (Homo sapiens) (UniProt P04626); assay: as above; conditions: 18-24 h, at 10 µM, stronger effect = lower value
[3] = reduced viability of SK-BR-3 breast cancer cells – cell-based, 24 h, human, pilot screen (AID 572;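 active = viability at or below 10% of carrier control in both of two separate runs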;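 note: compound exposure lasted between 18 and 24 h rather than exactly 24 h; 100% = carrier-treated control wells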); conditions: SK-BR-3 viability, CellTiter-Glo luminescence, at 10 µM, stronger effect = lower value
[4] = HUVEC growth inhibition – cell-based, human, primary screen (AID 575;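 active = viability at or below 30% in both replicate assays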;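 note: 100% = median of untreated cell wells with 0.1% DMSO on each plate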); conditions: HUVEC proliferation, CellTiter-Glo luminescence, 72 h; at 10 µM; stronger effect = lower value
How it was run: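 Material: primary human umbilical vein endothelial cells / Schedule: 72 h exposure, 37 °C, 5% CO2, 30 min RT equilibration / Signal: ATP-based CellTiter-Glo luminescent read / Read-out basis: percent of median DMSO-control luminescence / Control set: 32 DMSO-only cell-control wells (high), 32 MePR drug-control wells (low) per plate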

[5] = H69AR cell proliferation blockers – human, duplicate replicates, primary screen (AID 580;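 active = viability at or under a set limit in both replicates, limit being median viability minus 3 SD, cut at about 48% in these data, passing the limit was not always enough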;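 note: 100% = mean luminescence of untreated wells and 0% = no signal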); conditions: H69AR lung tumor cells viability, ATP luminescence, 72 h; at 10 µM; stronger effect = lower value
[6] = MRP1 drug-resistance reversers in H69AR cells – cell-based, doxorubicin co-treatment, pilot screen (AID 601;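 active = viability loss from added drug above about 55%, and viability with drug at most 40%, in both replicates, limit read from the data, passing the limit was not always enough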); conditions: CellTiter-Glo, 72 h, at 10 µM; for differential viability (reversal): stronger effect = higher value
[7] = yeast transport mutant growth inhibition pilot in 384-well plates, post-Golgi transport modulator project (AID 636; in the data active = inhibition above about 31%); conditions: absorbance 615 nm, about 18 h, stronger effect = higher value
[8] = growth suppression of yeast trafficking mutant, preliminary HTS, modulators of trafficking downstream of Golgi apparatus project, 1536-format plate, OD 615 nm (AID 637; in the data active = inhibition above about 30%); conditions: yeast transport mutant growth, absorbance 615 nm, 18 h; stronger effect = higher value
[9] = H69AR cells + 2 uM doxorubicin, measured here: viability with 2 uM doxorubicin, stronger effect = lower value
[10] = H69AR cells, compound alone cytotoxicity

Sequence of Receptor tyrosine-protein kinase erbB-2 (Homo sapiens) (P04626 whole entry, looked up): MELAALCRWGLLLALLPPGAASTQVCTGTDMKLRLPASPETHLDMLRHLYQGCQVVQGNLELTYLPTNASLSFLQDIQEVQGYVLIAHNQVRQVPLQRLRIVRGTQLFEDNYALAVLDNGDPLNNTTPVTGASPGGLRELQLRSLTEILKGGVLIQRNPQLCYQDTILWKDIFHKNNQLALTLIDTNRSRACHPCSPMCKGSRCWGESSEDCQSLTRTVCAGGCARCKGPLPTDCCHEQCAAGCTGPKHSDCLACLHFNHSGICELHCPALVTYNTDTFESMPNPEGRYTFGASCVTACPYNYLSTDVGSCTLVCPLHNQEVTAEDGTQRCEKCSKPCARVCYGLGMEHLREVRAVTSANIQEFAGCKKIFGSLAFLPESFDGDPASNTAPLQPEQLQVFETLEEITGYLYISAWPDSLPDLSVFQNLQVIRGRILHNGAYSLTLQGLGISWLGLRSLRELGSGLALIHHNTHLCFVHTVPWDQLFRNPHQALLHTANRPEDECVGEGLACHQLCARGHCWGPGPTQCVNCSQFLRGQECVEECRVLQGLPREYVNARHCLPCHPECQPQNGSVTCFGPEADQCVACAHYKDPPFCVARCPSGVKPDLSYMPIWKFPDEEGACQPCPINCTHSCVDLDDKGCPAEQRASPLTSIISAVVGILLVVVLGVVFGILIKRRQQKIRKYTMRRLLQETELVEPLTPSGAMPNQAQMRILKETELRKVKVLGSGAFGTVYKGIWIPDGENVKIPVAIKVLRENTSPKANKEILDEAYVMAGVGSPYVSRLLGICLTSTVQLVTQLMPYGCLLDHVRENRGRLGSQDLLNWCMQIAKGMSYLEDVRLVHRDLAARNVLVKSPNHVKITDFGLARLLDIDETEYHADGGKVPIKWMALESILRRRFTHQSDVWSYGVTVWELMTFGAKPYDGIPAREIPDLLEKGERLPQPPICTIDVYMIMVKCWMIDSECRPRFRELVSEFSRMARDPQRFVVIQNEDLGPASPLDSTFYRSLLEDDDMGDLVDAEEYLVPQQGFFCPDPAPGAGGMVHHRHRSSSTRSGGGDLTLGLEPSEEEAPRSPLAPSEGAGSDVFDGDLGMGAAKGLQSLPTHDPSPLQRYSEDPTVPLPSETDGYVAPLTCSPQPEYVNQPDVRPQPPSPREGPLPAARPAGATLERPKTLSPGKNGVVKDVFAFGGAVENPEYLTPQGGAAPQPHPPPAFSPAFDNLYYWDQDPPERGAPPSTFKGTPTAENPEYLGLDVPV

Structure (SMILES) | viability [1] [%] | Her2 level [2] | viability [3] | viability [4] | viability [5] | differential viability (reversal) ([6]; H69AR cells + 2 uM doxorubicin) | viability [6, 9] [%] | viability [6, 10] [%] | inhibition [7] | inhibition [8]
Cc1cccc(-c2nnc(SCC#N)n2-c2cccc(Cl)c2)c1 | 90.5 | 83.5% (inactive) | 90.5% (inactive) | 104% (inactive) | 84.6% (inactive) | -3.93% (inactive) | 88.6 | 84.6 | -6% (inactive) | 0% (inactive)
CN1CCN(C(c2cccc(C(F)(F)F)c2)c2nnnn2C(C)(C)C)CC1 (stereo not given) | 94.5 | 86.5% (inactive) | 94.5% (inactive) | 102% (inactive) | 91.5% (inactive) | 1.82% (inactive) | 89.7 | 91.5 | -4.8% (inactive) | 0.82% (inactive)
CCOC(=O)c1ccc2nc(C)c3c(c2c1)OC(C)C3 (stereo not given) | 92 | 124% (inactive) | 92% (inactive) | 97.1% (inactive) | 87.9% (inactive) | 11% (inactive) | 76.9 | 87.9 | -2.6% (inactive) | -5.67% (inactive)
N#Cc1c(N)c(C(=O)c2ccccc2)n2c1CCCC2 | 103 | 71% (inactive) | 103% (inactive) | 97.7% (inactive) | 93.1% (inactive) | -6.13% (inactive) | 99.2 | 93.1 | -8.92% (inactive) | -0.66% (inactive)
CC(C)=CCCC(C)CN(C)CCc1ccccn1 (stereo not given) | 79 | 97% (inactive) | 79% (inactive) | 101% (inactive) | 98.6% (inactive) | 21.2% (inactive) | 77.3 | 98.6 | -5.19% (inactive) | -3.61% (inactive)
CCOC(=O)c1c(C)[nH]c(C(=O)Cn2c(=O)oc3ccccc32)c1C | 102 | 93.5% (inactive) | 102% (inactive) | 108% (inactive) | 89.5% (inactive) | 2.91% (inactive) | 86.6 | 89.5 | -3.97% (inactive) | 0.33% (inactive)
CC12CN3CC(C)(CN(C1)C3c1cc(Br)ccc1O)C2=O (stereo not given) | 95.5 | 124% (inactive) | 95.5% (inactive) | 87% (inactive) | 100% (inactive) | 1.15% (inactive) | 98.9 | 100 | -0.65% (inactive) | -3.83% (inactive)
c1cncc(-c2nnc(-c3ccco3)o2)c1 | 106 | 114% (inactive) | 106% (inactive) | 86.3% (inactive) | 105% (inactive) | 16% (inactive) | 89 | 105 | -4.93% (inactive) | -7.58% (inactive)
CCc1nnc(NC(=O)CN2CCN(c3ccccc3OC)CC2)s1 | 99.5 | 89% (inactive) | 99.5% (inactive) | 64.9% (inactive) | 50.7% (inactive) | 25.5% (inactive) | 25.2 | 50.7 | -0.39% (inactive) | -5.56% (inactive)
Cc1cc(NC(=O)CSc2nnc(COc3cccc(C)c3C)n2Cc2ccco2)no1 | 102 | 94% (inactive) | 102% (inactive) | 97.5% (inactive) | 104% (inactive) | 19.5% (inactive) | 85 | 104 | -4.59% (inactive) | -0.79% (inactive)
CCOc1ccc2[nH]c(=O)c(CN(Cc3ccccc3)C(=O)N3CCCC3)cc2c1 | 100 | 77% (inactive) | 100% (inactive) | 78.4% (inactive) | 82.1% (inactive) | 1.97% (inactive) | 80.1 | 82.1 | -2.5% (inactive) | -1.9% (inactive)
CCOc1ccc(CSC(CC(=O)O)C(=O)O)cc1 (stereo not given) | 90 | 83.5% (inactive) | 90% (inactive) | 84.1% (inactive) | 84.2% (inactive) | -2.67% (inactive) | 86.8 | 84.2 | -3.29% (inactive) | 0.55% (inactive)
Cc1nn(Cc2ccc(C(=O)NC3CCCCC3)o2)c(C)c1Br | 94.5 | 90% (inactive) | 94.5% (inactive) | 86.9% (inactive) | 92.9% (inactive) | -5.8% (inactive) | 98.7 | 92.9 | -3.29% (inactive) | -5.17% (inactive)
COc1cccc(C(=O)Nc2ncc3c(n2)CC(C)CC3=O)c1 (stereo not given) | 97.5 | 88.5% (inactive) | 97.5% (inactive) | 107% (inactive) | 109% (inactive) | 9.34% (inactive) | 100 | 109 | -2.16% (inactive) | 2.22% (inactive)
CC1(C)Cc2c(sc3c2C2=NCCN2C=N3)CO1 | 111 | 104% (inactive) | 111% (inactive) | 91.5% (inactive) | 90.9% (inactive) | 1.75% (inactive) | 89.2 | 90.9 | -3.82% (inactive) | -4.55% (inactive)
CCC(C(=O)O)n1c(C(F)(F)F)nc2ccccc21 (stereo not given) | 105 | 116% (inactive) | 105% (inactive) | 105% (inactive) | 103% (inactive) | 3.27% (inactive) | 99.3 | 103 | -5.62% (inactive) | 0% (inactive)

Structure (SMILES) | viability [1] [%] | Her2 level [2] | viability [3] | viability [4] | viability [5] | differential viability (reversal) ([6]; H69AR cells + 2 uM doxorubicin) | viability [6, 9] [%] | viability [6, 10] [%] | inhibition [7] | inhibition [8]
CCCS(=O)(=O)N1CCCC(C(=O)N2CCC(Cc3ccccc3)CC2)C1 (stereo not given) | 91.5 | 96.5% (inactive) | 91.5% (inactive) | 85.9% (inactive) | 98.7% (inactive) | 1.65% (inactive) | 97.1 | 98.7 | -1.32% (inactive) | 4.92% (inactive)
CC(=O)c1cc(-c2ccc(F)cc2)n(CCC(=O)Nc2cc(C)[nH]n2)c1C | 105 | 82.5% (inactive) | 105% (inactive) | 102% (inactive) | 104% (inactive) | 18.3% (inactive) | 85.5 | 104 | -6.62% (inactive) | 2.46% (inactive)
Cc1cc(C)nc(N2CCCC(C(=O)Nc3ccc4c(c3)OCO4)C2)n1 (stereo not given) | 93 | 104% (inactive) | 93% (inactive) | 96.9% (inactive) | 98.5% (inactive) | 8.88% (inactive) | 89.6 | 98.5 | -5.54% (inactive) | -12.3% (inactive)
COc1cc(C2C(C#N)=C(N)OC3=C2C(=O)CC(C)(C)C3)ccc1OC(=O)N1CCOCC1 (stereo not given) | 84.5 | 94.5% (inactive) | 84.5% (inactive) | 97.6% (inactive) | 98.8% (inactive) | 4.58% (inactive) | 94.2 | 98.8 | 1.49% (inactive) | -7.54% (inactive)
CCOc1ccc(-c2nnc(N)s2)cc1 | 95 | 90.5% (inactive) | 95% (inactive) | 96.3% (inactive) | 118% (inactive) | 25.6% (inactive) | 92.3 | 118 | 0.67% (inactive) | -1.29% (inactive)
Cc1cc(NC(=O)CSc2nc3ccccc3n2CC(=O)N2CCCCC2)no1 | 78 | 70% (inactive) | 78% (inactive) | 103% (inactive) | 86.2% (inactive) | 8.37% (inactive) | 77.8 | 86.2 | -5.54% (inactive) | 3.61% (inactive)
CC(C)=CC/C=C1\CCC(C(=O)O)C(C(=O)O)C1 (stereo not given) | 114 | 104% (inactive) | 114% (inactive) | 91.6% (inactive) | 104% (inactive) | 20.5% (inactive) | 83.2 | 104 | -6.13% (inactive) | -0.48% (inactive)
CSc1nnc2c3ccccc3n(CCc3ccccc3)c2n1 | 90 | 100% (inactive) | 90% (inactive) | 68.6% (inactive) | 89.4% (inactive) | 3.33% (inactive) | 86.1 | 89.4 | -1.35% (inactive) | 46.2% (active)
Cc1cc(C(F)F)n2nc(C(=O)Nc3ccc(S(=O)(=O)N4CCCCCC4)cc3)nc2n1 | 74 | 73.5% (inactive) | 74% (inactive) | 83.4% (inactive) | 83.3% (inactive) | -1.62% (inactive) | 84.9 | 83.3 | -3.87% (inactive) | 22.9% (inactive)
CCOc1cc(S(=O)(=O)N2CCC(Cc3ccccc3)CC2)c(OCC)cc1-n1cnnn1 | 77.5 | 102% (inactive) | 77.5% (inactive) | 90.7% (inactive) | 99.7% (inactive) | 32.5% (inactive) | 67.2 | 99.7 | 5.95% (inactive) | -1.59% (inactive)
O=C1C2CCCN2C(c2ccc(Cl)cc2)N1c1nccs1 (stereo not given) | 99 | 77% (inactive) | 99% (inactive) | 86.5% (inactive) | 97.4% (inactive) | 7.26% (inactive) | 90.2 | 97.4 | -2.24% (inactive) | -1.94% (inactive)
NC(=O)C1(N2CCCCC2)CCN(C2CC(=O)N(Cc3cccs3)C2=O)CC1 (stereo not given) | 112 | 103% (inactive) | 112% (inactive) | 101% (inactive) | 98% (inactive) | 6.76% (inactive) | 91.3 | 98 | -4.74% (inactive) | -0.48% (inactive)
Cn1c(SCC(=O)Nc2ccc3c(c2)oc2ccccc23)nnc1-c1ccccc1 | 83 | 75.5% (inactive) | 83% (inactive) | 53.1% (inactive) | 69.4% (inactive) | -7.74% (inactive) | 77.1 | 69.4 | -5.73% (inactive) | 5.9% (inactive)
CCCCC(c1nnnn1C1CCCC1)N1CCN(C2CCCCC2)CC1 (stereo not given) | 81.5 | 74% (inactive) | 81.5% (inactive) | 106% (inactive) | 92.7% (inactive) | 20.4% (inactive) | 72.2 | 92.7 | -6.62% (inactive) | 1.83% (inactive)
CC1(CC(=O)O)C(=O)N=C2C=CC=CN21 (stereo not given) | 93 | 87.5% (inactive) | 93% (inactive) | 97.9% (inactive) | 89.4% (inactive) | 5.18% (inactive) | 84.2 | 89.4 | -4.93% (inactive) | 0.16% (inactive)
O=C(CN1C(=O)c2ccccc2C1=O)Nc1ccccc1C(=O)N1CCCC1 | 83 | 90.5% (inactive) | 83% (inactive) | 96% (inactive) | 109% (inactive) | 19.7% (inactive) | 89 | 109 | -3.78% (inactive) | 1.59% (inactive)

Reference: PubChem BioAssay
